This passage reports ED50 results from ChEMBL document CHEMBL1122725, “Luteinizing hormone-releasing hormone antagonists containing very hydrophobic amino acids” (1984).

SMILES strings stand for the structures. Non-standard residues stand in square brackets, D forms with d. Residues, ends and D or L forms follow the SMILES beside them. dPhe(4-Cl) = N[C@H](Cc1ccc(Cl)cc1)C(=O)O; dPhe(4-F) = N[C@H](Cc1ccc(F)cc1)C(=O)O; d2Nal = N[C@H](Cc1ccc2ccccc2c1)C(=O)O

Assay type in all cases: functional
The subject of assay [1] is Rattus norvegicus. The experiment in a line: Evaluation of antagonistic potency by rat anti-ovulatory assay when administered in 50% propylene glycol / 0.9% saline vehicle. Put shortly: (§1)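 Rats with at least two normal 4-day estrous cycles (daily vaginal lavage cytology, at least 12 days) given the analogue subcutaneously in vehicle, 50% propylene glycol/0.9% saline or Mazola corn oil, at noon on proestrus or on diestrus II (24 h earlier). On expected estrus morning, oviducts examined for ovulated eggs. ED50 from percent ovulating versus log-dose, usually three or more dose groups, 10 animals per group.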

For assay [2], the species on record is Rattus norvegicus. Kind of assay: Duration of anti-ovulatory activity was measured at noon on diestrus II and the vehicle was 50% propylene glycol /0.9 % mazola corn oil. Put shortly:
as §1

The test system of assay [3] is Rattus norvegicus. Kind of assay: Evaluation of antagonistic potency by rat anti-ovulatory assay when administered in 50% propylene glycol / 0.9% mazola corn oil vehicle. Put shortly:
as §1

The species entered for assay [4] is Rattus norvegicus. The experiment in a line: Duration of anti-ovulatory activity was measured at noon on diestrus II and the vehicle was 50% propylene glycol /0.9 % saline. Put shortly: as §1
For assay [5], the species on record is Rattus norvegicus. Kind of assay: Duration of proestrus and the vehicle was 50% propylene glycol /0.9 % mazola corn oil. Put shortly:
as §1

With `CC(=O)N[C@H](Cc1ccc(Cl)cc1)C(=O)N[C@H](Cc1ccc(Cl)cc1)C(=O)N[C@H](Cc1ccc2ccccc2c1)C(=O)N[C@@H](CO)C(=O)N[C@@H](Cc1ccc(O)cc1)C(=O)N[C@H](Cc1ccc2ccccc2c1)C(=O)N[C@@H](CC(C)C)C(=O)N[C@@H](CCCN=C(N)N)C(=O)N1CCC[C@H]1C(=O)NCC(N)=O`, the ED50 in assay [1] was determined as 400 ug injection-1.

In assay [1], `CC(=O)N1CCC[C@H]1C(=O)N[C@H](Cc1ccc(F)cc1)C(=O)N[C@H](Cc1ccc2ccccc2c1)C(=O)N[C@@H](CO)C(=O)N[C@@H](Cc1ccc(O)cc1)C(=O)N[C@H](Cc1ccc(N)cc1)C(=O)N[C@@H](CC(C)C)C(=O)N[C@@H](CCCN=C(N)N)C(=O)N1CCC[C@H]1C(=O)NCC(N)=O` showed an ED50 of 72 ug injection-1.

In assay [1], `CC(=O)N[C@H](Cc1ccc2ccccc2c1)C(=O)N[C@H](Cc1ccc(F)cc1)C(=O)N[C@H](Cc1ccc2ccccc2c1)C(=O)N[C@@H](CO)C(=O)N[C@@H](Cc1ccc(O)cc1)C(=O)N[C@H](CCCN=C(N)N)C(=O)N[C@@H](CC(C)C)C(=O)N[C@@H](CCCN=C(N)N)C(=O)N1CCC[C@H]1C(=O)NCC(N)=O` yielded an ED50 of 16 ug injection-1.

With `CC(=O)N1CCC[C@H]1C(=O)N[C@H](Cc1ccc(F)cc1)C(=O)N[C@H](Cc1ccc2ccccc2c1)C(=O)N[C@@H](CO)C(=O)N[C@@H](Cc1ccc(O)cc1)C(=O)N[C@H](Cc1ccc2ccccc2c1)C(=O)N[C@@H](CC(C)C)C(=O)N[C@@H](CCCN=C(N)N)C(=O)N1CCC[C@H]1C(=O)NCC(N)=O` (stereo in doubt; 7), the ED50 in assay [2] was determined as 140 µg; in assay [3], 4 µg; in assay [1] it was 2.2 ug injection-1; in assay [4] it was 35 ug injection-1.

In turn, `CCNC(=O)[C@@H]1CCCN1C(=O)[C@H](CCCN=C(N)N)NC(=O)[C@H](CC(C)C)NC(=O)[C@@H](CCCN=C(N)N)NC(=O)[C@H](Cc1ccc(O)cc1)NC(=O)[C@H](CO)NC(=O)[C@@H](Cc1ccc2ccccc2c1)NC(=O)[C@@H](Cc1ccc(F)cc1)NC(=O)[C@@H]1CCCN1C(C)=O` returned an ED50 in assay [1] of 32 ug injection-1.

The molecule `CC(=O)N1CCC[C@H]1C(=O)N[C@H](Cc1ccc(Cl)cc1)C(=O)N[C@H](Cc1ccccc1)C(=O)N[C@@H](CO)C(=O)N[C@@H](Cc1ccc(O)cc1)C(=O)N[C@H](Cc1ccc2ccccc2c1)C(=O)N[C@@H](CC(C)C)C(=O)N[C@@H](CCCN=C(N)N)C(=O)N1CCC[C@H]1C(=O)NCC(N)=O` yielded an ED50 in assay [1] of 5.6 ug injection-1.

Regarding `CC(=O)N[C@H](Cc1ccc(Cl)cc1)C(=O)N[C@H](Cc1ccc(Cl)cc1)C(=O)N[C@H](Cc1c[nH]c2ccccc12)C(=O)N[C@@H](CO)C(=O)N[C@@H](Cc1ccc(O)cc1)C(=O)N[C@H](CCCN=C(N)N)C(=O)N[C@@H](CC(C)C)C(=O)N[C@@H](CCCN=C(N)N)C(=O)N1CCC[C@H]1C(=O)N[C@H](C)C(N)=O` (Ac-[dPhe(4-Cl)][dPhe(4-Cl)][dW]SY[dR]LRP[dA]-NH2), the ED50 in assay [2] was determined as 5 µg; in assay [5] it was 1.2 µg; in assay [3], 1.2 µg injection-1; in assay [1] it was 1.8 ug injection-1.

Consider `CC(=O)N[C@@H](CO)C(=O)N[C@H](Cc1ccc(F)cc1)C(=O)N[C@H](Cc1ccc2ccccc2c1)C(=O)N[C@@H](CO)C(=O)N[C@@H](Cc1ccc(O)cc1)C(=O)N[C@H](Cc1ccc2ccccc2c1)C(=O)N[C@@H](CC(C)C)C(=O)N[C@@H](CCCN=C(N)N)C(=O)N1CCC[C@H]1C(=O)NCC(N)=O`, for which the results for the ED50 in assay [3] and in assay [1] were 1.4 ug injection-1 and 4.3 ug injection-1, respectively.

`CCNC(=O)[C@@H]1CCCN1C(=O)[C@H](CCCN=C(N)N)NC(=O)[C@H](CC(C)C)NC(=O)[C@@H](Cc1ccc2ccccc2c1)NC(=O)[C@H](Cc1ccc(O)cc1)NC(=O)[C@H](CO)NC(=O)[C@@H](Cc1ccc2ccccc2c1)NC(=O)[C@@H](Cc1ccc(F)cc1)NC(=O)[C@@H]1CCCN1C(C)=O`: the ED50 in assay [1] is on record as 3.4 ug injection-1.

In assay [1], `CC(C)C[C@H](NC(=O)[C@@H](Cc1ccc2ccccc2c1)NC(=O)[C@H](Cc1ccc(O)cc1)NC(=O)[C@H](CO)NC(=O)[C@@H](Cc1ccc2ccccc2c1)NC(=O)[C@@H](Cc1ccc(F)cc1)NC(=O)[C@H](COCc1ccccc1)NC(=O)OC(C)(C)C)C(=O)N[C@@H](CCCN=C(N)N)C(=O)N1CCC[C@H]1C(=O)NCC(N)=O` came in with an ED50 of 400 ug injection-1.

Regarding `CC(=O)N[C@H](C(=O)N[C@H](Cc1ccc(F)cc1)C(=O)N[C@H](Cc1ccc2ccccc2c1)C(=O)N[C@@H](CO)C(=O)N[C@@H](Cc1ccc(O)cc1)C(=O)N[C@H](Cc1ccc2ccccc2c1)C(=O)N[C@@H](CC(C)C)C(=O)N[C@@H](CCCN=C(N)N)C(=O)N1CCC[C@H]1C(=O)NCC(N)=O)[C@@H](C)O`, the ED50 in assay [3] was 4.5 ug injection-1; in assay [1], 7 ug injection-1.

For `CCNC(=O)[C@@H]1CCCN1C(=O)[C@H](CCCN=C(N)N)NC(=O)[C@H](CC(C)C)NC(=O)[C@@H](CCCN=C(N)N)NC(=O)[C@H](Cc1ccc(O)cc1)NC(=O)[C@H](CO)NC(=O)[C@@H](Cc1ccc2ccccc2c1)NC(=O)[C@@H](Cc1ccc(Cl)cc1)NC(=O)[C@@H]1CCCN1C(C)=O`, the ED50 in assay [1] was 14 ug injection-1.

`CC(=O)N1CCC[C@H]1C(=O)N[C@H](Cc1ccc(F)cc1)C(=O)N[C@H](Cc1ccccc1)C(=O)N[C@@H](CO)C(=O)N[C@@H](Cc1ccc(O)cc1)C(=O)N[C@H](Cc1ccc2ccccc2c1)C(=O)N[C@@H](CC(C)C)C(=O)N[C@@H](CCCN=C(N)N)C(=O)N1CCC[C@H]1C(=O)NCC(N)=O` returned an ED50 in assay [1] of 12.2 ug injection-1.

Take `CC(C)C[C@H](NC(=O)[C@@H](Cc1ccc2ccccc2c1)NC(=O)[C@H](Cc1ccc(O)cc1)NC(=O)[C@H](CO)NC(=O)[C@@H](Cc1ccc2ccccc2c1)NC(=O)[C@@H](Cc1ccc(F)cc1)NC(=O)[C@@H]1CCCN1C=O)C(=O)N[C@@H](CCCN=C(N)N)C(=O)N1CCC[C@H]1C(=O)NCC(N)=O`: the ED50 worked out at 4.4 ug injection-1 in assay [3] and 3 ug injection-1 in assay [1].

Turning to `CC(=O)N[C@H](Cc1ccc2ccccc2c1)C(=O)N[C@H](Cc1ccc(F)cc1)C(=O)N[C@H](Cc1c[nH]c2ccccc12)C(=O)N[C@@H](CO)C(=O)N[C@@H](Cc1ccc(O)cc1)C(=O)N[C@H](CCCN=C(N)N)C(=O)N[C@@H](CC(C)C)C(=O)N[C@@H](CCCN=C(N)N)C(=O)N1CCC[C@H]1C(=O)NCC(N)=O` (Ac-[d2Nal][dPhe(4-F)][dW]SY[dR]LRPG-NH2), the ED50 in assay [2] amounted to 9 µg; in assay [5], 1.1 µg; in assay [1], 2.4 ug injection-1.

In the case of `CC(=O)N1CCC[C@H]1C(=O)N[C@H](Cc1ccc(Cl)cc1)C(=O)N[C@H](Cc1ccc2ccccc2c1)C(=O)N[C@@H](CO)C(=O)N[C@@H](Cc1ccc(O)cc1)C(=O)N[C@H](Cc1ccc2ccccc2c1)C(=O)N[C@@H](CC(C)C)C(=O)N[C@@H](CCCN=C(N)N)C(=O)N1CCC[C@H]1C(=O)NCC(N)=O`, the ED50 in assay [3] is given as 3.6 ug injection-1; in assay [1], 4.8 ug injection-1.

Take `CC(=O)N[C@H](Cc1ccccc1)C(=O)N[C@H](Cc1ccc(Cl)cc1)C(=O)N[C@H](Cc1c[nH]c2ccccc12)C(=O)N[C@@H](CO)C(=O)N[C@@H](Cc1ccc(O)cc1)C(=O)N[C@H](Cc1c[nH]c2ccccc12)C(=O)N[C@@H](CC(C)C)C(=O)N[C@@H](CCCN=C(N)N)C(=O)N1CCC[C@H]1C(=O)NCC(N)=O`: the ED50 in assay [3] is 74 ug injection-1; in assay [1] it was 160 ug injection-1.
